Measurements reported in ChEMBL document CHEMBL4145466, “Design, synthesis, and biological evaluation of novel combretastatin A-4 thio derivatives as microtubule targeting agents” (Eur J Med Chem, 2018).
Active and inactive are the calls of the source. The rule behind the calls is not given here.

How the values were obtained:
Tubulin (Homo sapiens) [1] = molecular target: T1, Tubulin (Homo sapiens) (UniProt P68371+Q9H4B7+P0DPH7+P68366+Q13509+Q71U36+P04350+Q3ZCM7+P07437+P68363+Q9BQE3+Q6PEY2+Q13885+Q9BVA1+Q9BUF5); test: Inhibition of tubulin polymerization in human SKOV3 cells assessed as perturbation in cytoskeleton structure at 1 uM after 24 hrs by Hoechst 33258/FITC staining-based flow cytometric analysis; format: cell-based
How it was run: (§1)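 Cells seeded at 12.5 × 10^4 per well and exposed to 1 µM compound for 24 h. Nuclei were stained with Hoechst 33258 (10 µg/mL, 30 min, 37 °C), then fixed in 4% formaldehyde/PBS (15 min, RT). Cells were permeabilized with 1% Triton X-100, blocked with 2% BSA/PBS for 1 h, and incubated with anti-α-tubulin-FITC (1:50) overnight at 4 °C. Imaged by fluorescence microscopy.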

Tubulin (Homo sapiens) [2] = molecular target: T1, Tubulin (Homo sapiens); test: Inhibition of tubulin polymerization in human HeLa cells assessed as micronuclei formation at 1 uM after 24 hrs by Hoechst 33258/FITC staining-based […] analysis; format: cell-based; how it was run: as §1
[3] = Cytotoxicity against human CCD39Lu cells after 48 hrs by MTT assay; format: cell-based
How it was run: (§2)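 Cells in DMEM with 10% FBS were plated at 2 × 10^4 per well and left overnight, then treated for 48 h at 0.6–20 µM (six concentrations) from 10 mM DMSO stocks. MTT was added for 2 h, and formazan was dissolved in DMSO and read at 570 nm. Viability was expressed as % of control, with IC50 taken from dose-response curves. Results are mean ± SD of three independent experiments.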

Tubulin [4] = test: Inhibition of tubulin polymerization in human HaCaT cells assessed as micronuclei formation at 1 uM after 24 hrs by ELISA; format: cell-based
Tubulin [5] = test: Inhibition of tubulin polymerization in human HaCaT cells assessed as perturbation in cytoskeleton structure at 1 uM after 24 hrs by ELISA; format: cell-based
A-431 [6] = test: Induction of apoptosis in human A431 cells after 24 hrs by FITC Annexin V/propidium iodide staining-based FACScan flow cytometric analysis; format: functional, cell-based
How it was run: (§3)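 After 24 h of compound exposure, 1 × 10^6 cells were labelled with annexin V-FITC and PI for 15 min at 25 °C in the dark. They were read on a FACScan with 488 nm excitation, detecting FITC at 525 nm and PI at 620 nm. Results are mean ± SD of three independent experiments, with Dunnett's test against control.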

MDA-MB-231 [7] = test: Induction of apoptosis in human MDA-MB-231 cells after 24 hrs by FITC Annexin V/propidium iodide staining-based FACScan flow cytometric analysis; format: functional, cell-based; how it was run: as §3
Tubulin (Homo sapiens) [8] = molecular target: T1, Tubulin (Homo sapiens); test: Inhibition of tubulin polymerization in human MDA-MB-231 cells assessed as micronuclei formation at 1 uM after 24 hrs by Hoechst 33258/FITC staining-based flow cytometric analysis; format: cell-based
Tubulin (Homo sapiens) [9] = molecular target: T1, Tubulin (Homo sapiens); test: Inhibition of tubulin polymerization in human MCF7 cells assessed as perturbation in cytoskeleton structure at 1 uM after 24 hrs by Hoechst 33258/FITC staining-based flow cytometric analysis; format: cell-based; how it was run: as §1
A549 = test: Cytotoxicity against human A549 cells after 48 hrs by MTT assay; format: functional, cell-based; details: A549, 48 h
HeLa [10] = test: Cytotoxicity against human HeLa cells after 48 hrs by MTT assay; format: functional, cell-based; how it was run: as §2
Tubulin (Homo sapiens) [11] = molecular target: T1, Tubulin (Homo sapiens); test: Inhibition of tubulin polymerization in human A431 cells assessed as micronuclei formation at 1 uM after 24 hrs by Hoechst 33258/FITC staining-based flow cytometric analysis; format: cell-based
Tubulin (Homo sapiens) [12] = molecular target: T1, Tubulin (Homo sapiens); test: Inhibition of tubulin polymerization in human MCF7 cells assessed as micronuclei formation at 1 uM after 24 hrs by Hoechst 33258/FITC staining-based […] analysis; format: cell-based; how it was run: as §1
MCF7 [13] = test: Induction of apoptosis in human MCF7 cells after 24 hrs by FITC Annexin V/propidium iodide staining-based FACScan flow cytometric analysis; format: functional, cell-based; how it was run: as §3
Tubulin (Homo sapiens) [14] = molecular target: T1, Tubulin (Homo sapiens); test: Inhibition of tubulin polymerization in human SKOV3 cells assessed as perturbation in cytoskeleton structure at 1 uM after 24 hrs by ELISA; format: cell-based
A-431 [15] = test: Cytotoxicity against human A431 cells after 48 hrs by MTT assay; format: functional, cell-based; details: A-431, 48 h; how it was run: as §2
[16] = Inhibition of porcine tubulin polymerization after 1 hr by spectrophotometric analysis; set-up: species or system Sus scrofa
How it was run: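 Polymerization was started by shifting from 4 °C to 37 °C, and absorbance was followed at 37 °C for 60 min. The vehicle served as control.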

A-431 [17] = test: Cell cycle arrest in human A431 cells assessed as accumulation of cells at G2/M phase at 0.1 to 1 uM after 24 hrs by propidium iodide staining-based FACS analysis; format: functional
How it was run: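 Cells were seeded at 5 × 10^5 per well in DMEM with 10% FBS and left overnight, then exposed to 0.1, 0.5 or 1 µM for 24 h. DMSO served as the negative control and 50 nM camptothecin as the positive control. Cells were trypsinized, fixed in 70% ethanol for 30 min at 4 °C, stained with 50 µg/mL PI plus 100 µg/mL RNase A for 30 min in the dark, and analysed by flow cytometry. Results are mean ± SD of three experiments, compared by ANOVA with Dunnett's test.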

Tubulin [18] = test: Inhibition of tubulin polymerization in human HaCaT cells assessed as perturbation in cytoskeleton structure at 1 uM after 24 hrs by Hoechst 33258/FITC staining-based […]; format: cell-based; how it was run: as §1
Tubulin (Homo sapiens) [19] = molecular target: T1, Tubulin (Homo sapiens); test: Inhibition of tubulin polymerization in human MDA-MB-231 cells assessed as perturbation in cytoskeleton structure at 1 uM after 24 hrs by Hoechst 33258/FITC staining-based flow cytometric analysis; format: cell-based
MCF7 [20] = test: Cytotoxicity against human MCF7 cells after 48 hrs by MTT assay; format: functional, cell-based; details: MCF7, 48 h; how it was run: as §2
Tubulin [21] = test: Inhibition of tubulin polymerization in human HaCaT cells assessed as micronuclei formation at 1 uM after 24 hrs by Hoechst 33258/FITC staining-based […]; format: cell-based; how it was run: as §1
Tubulin (Homo sapiens) [22] = molecular target: T1, Tubulin (Homo sapiens); test: Inhibition of tubulin polymerization in human HeLa cells assessed as micronuclei formation at 1 uM after 24 hrs by ELISA; format: cell-based
HeLa [23] = test: Induction of apoptosis in human HeLa cells after 24 hrs by FITC Annexin V/propidium iodide staining-based FACScan flow cytometric analysis; format: functional, cell-based; how it was run: as §3
Tubulin (Homo sapiens) [24] = molecular target: T1, Tubulin (Homo sapiens); test: Inhibition of tubulin polymerization in human A431 cells assessed as perturbation in cytoskeleton structure at 1 uM after 24 hrs by Hoechst 33258/FITC staining-based flow cytometric analysis; format: cell-based
Tubulin (Homo sapiens) [25] = molecular target: T1, Tubulin (Homo sapiens); test: Inhibition of tubulin polymerization in human SKOV3 cells assessed as micronuclei formation at 1 uM after 24 hrs by ELISA; format: cell-based
Tubulin (Homo sapiens) [26] = molecular target: T1, Tubulin (Homo sapiens); test: Inhibition of tubulin polymerization in human A431 cells assessed as perturbation in cytoskeleton structure at 1 uM after 24 hrs by ELISA; format: cell-based
Tubulin (Homo sapiens) [27] = molecular target: T1, Tubulin (Homo sapiens); test: Inhibition of tubulin polymerization in human MDA-MB-231 cells assessed as micronuclei formation at 1 uM after 24 hrs by ELISA; format: cell-based
MDA-MB-231 [28] = test: Cytotoxicity against human MDA-MB-231 cells after 48 hrs by MTT assay; format: functional, cell-based; details: MDA-MB-231, 48 h; how it was run: as §2
SK-OV-3 = test: Induction of apoptosis in human SKOV3 cells after 24 hrs by FITC Annexin V/propidium iodide staining-based FACScan flow cytometric analysis; format: functional, cell-based; how it was run: as §3
HaCaT = test: Cytotoxicity against human HaCaT cells after 48 hrs by MTT assay; format: cell-based; how it was run: as §2

COc1ccc(-c2ocnc2-c2cc(Br)c(OC)c(OC)c2)cc1SC
inhibition (Tubulin (Homo sapiens) [1]): Active
inhibition (Tubulin (Homo sapiens) [2]): Active
IC50 [3]: > 20 µM
inhibition (INH) (Tubulin [4]): Active
inhibition (INH) (Tubulin [5]): Active
Activity (A-431 [6]): Dose-dependent effect
Activity (MDA-MB-231 [7]): Dose-dependent effect
inhibition (Tubulin (Homo sapiens) [8]): Active
inhibition (Tubulin (Homo sapiens) [9]): Active
IC50 (A549): > 20 µM
IC50 (HeLa [10]): 630 nM
inhibition (Tubulin (Homo sapiens) [11]): Active
inhibition (Tubulin (Homo sapiens) [12]): Active
Activity (MCF7 [13]): Dose-dependent effect
inhibition (Tubulin (Homo sapiens) [14]): Active
IC50 (A-431 [15]): 430 nM
IC50 [16]: 850 nM
Activity (A-431 [17]): Active
inhibition (INH) (Tubulin [18]): Active
inhibition (Tubulin (Homo sapiens) [19]): Active
IC50 (MCF7 [20]): 2780 nM
inhibition (INH) (Tubulin [21]): Active
inhibition (Tubulin (Homo sapiens) [22]): Active
Activity (HeLa [23]): Dose-dependent effect
inhibition (Tubulin (Homo sapiens) [24]): Active
inhibition (Tubulin (Homo sapiens) [25]): Active
inhibition (Tubulin (Homo sapiens) [26]): Active
inhibition (Tubulin (Homo sapiens) [27]): Active
IC50 (MDA-MB-231 [28]): 920 nM
Activity (SK-OV-3): Dose-dependent effect
IC50 (HaCaT): 520 nM

COc1ccc(-c2ocnc2-c2cc(OC)c(SC)c(OC)c2)cc1O
inhibition (Tubulin (Homo sapiens) [1]): Active
inhibition (Tubulin (Homo sapiens) [2]): Active
IC50 [3]: > 20 µM
inhibition (INH) (Tubulin [4]): Active
inhibition (INH) (Tubulin [5]): Active
Activity (A-431 [6]): Dose-dependent effect
Activity (MDA-MB-231 [7]): Dose-dependent effect
inhibition (Tubulin (Homo sapiens) [8]): Active
inhibition (Tubulin (Homo sapiens) [9]): Active
IC50 (A549): > 20 µM
IC50 (HeLa [10]): 9 nM
inhibition (Tubulin (Homo sapiens) [11]): Active
inhibition (Tubulin (Homo sapiens) [12]): Active
Activity (MCF7 [13]): Dose-dependent effect
inhibition (Tubulin (Homo sapiens) [14]): Active
IC50 (A-431 [15]): 250 nM
IC50 [16]: 1050 nM
Activity (A-431 [17]): Active
inhibition (INH) (Tubulin [18]): Active
inhibition (Tubulin (Homo sapiens) [19]): Active
IC50 (MCF7 [20]): 450 nM
inhibition (INH) (Tubulin [21]): Active
inhibition (Tubulin (Homo sapiens) [22]): Active
Activity (HeLa [23]): Dose-dependent effect
inhibition (Tubulin (Homo sapiens) [24]): Active
inhibition (Tubulin (Homo sapiens) [25]): Active
inhibition (Tubulin (Homo sapiens) [26]): Active
inhibition (Tubulin (Homo sapiens) [27]): Active
IC50 (MDA-MB-231 [28]): 710 nM
Activity (SK-OV-3): Dose-dependent effect
IC50 (HaCaT): 320 nM
